# This sample holds only a part of the variants without activity.
# B1: tRNA (parent)
# chain: GUUCCGUUGGCGUAAUGGUAACGCGUCUCCCUCCUAAGGAGAAGACUGCGGGUUCGAGUCCCGUACGGAACG
# Variants of: B1
# Assay: yeast fitness relative to wild type (ratio to wild type); higher = fitter; tRNA-Arg(CCU), competitive growth, 37 C, YPD
# Summary of the method: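 Start and end populations of a pooled competition were compared by 100-nucleotide paired-end sequencing of gene amplicons. The Saccharomyces cerevisiae strains carried tRNA-Arg(CCU) gene variants at the native genomic locus, synthesised with a 3% per-site mutation rate at 69 sites, and competed in YPD at 37°C for 24 hours in six parallel replicates. Darwinian fitness relative to wild type was based on the change in genotype frequencies. Genotypes required ≥ 100 starting reads, and estimates < 0.5 were set to 0.5.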
row,Variant,yeast fitness
1,GUUCCGUUGGCGUAACGGUAACGCGUCUCCCUCCUAAGGAGAAGACCGCGGGUUCGAGUCCCGUACGGAACG [U16C U47C],0.899
2,GUUCCGUUGGCGUAAGGCUAACGCGUCUCCCUCCUAAGGAGAAGACUGCGGGUUCGAGACCCGUUAGGAACG [U16G G18C U59A A65U C66A],≤ 0.5
3,GUUCCGUUGGCGUAAGGGUAACGCGUCUCCCUCCUAAGGAGAAGAUUGCGGGCUCGAGUCCCGUACGGCACG [U16G C46U U53C A69C],0.711
4,GUUCCGUUGGCGUAAGGGUAACCCGUCUCCCUCCCAAGGAGAAGACUGCGGGUUCGAGUCCCGUACGGAACG [U16G G23C U35C],0.655
5,GUUCCGUUGGCGUAACGGUAACGCGUCUCCCUCCUAAGGAGAAGACUGCGGGUUCGAGACCAGUACCGAACG [U16C U59A C62A G67C],≤ 0.5
6,GUUCCGUUGGCGUAAGGGUAACGCGUCUCCCUCCUAAGGAGAAGAAUGCGGGUUCCAGUCCCGUACGGAGCG [U16G C46A G56C A70G],≤ 0.5
7,GUUCCGUUGGCGUAAGGGUAACGCGUCUCCCUCCUAAGGAGAAGACUGCGAGUUCGAGUCCCGUACGGAACG [U16G G51A],0.783
8,GUUCCGUUGGCGUAACGGUAACGCGUCUCCCUCCUAAGGAGAAGACAGCGGAUUCGAGUCCCGUACGGAACG [U16C U47A G52A],≤ 0.5
9,GUUCCGUUGGCGUAAGGCUAUCGCGUCUCCCUCCUAAGGAGAAGACUGCGGGUUCGAGUCCCGUACGGAACG [U16G G18C A21U],0.59
10,GUUCCGUUGGCGUAAGGGUAAAGCGUCUCCCUCCUAAGGAGAAGACUGCGGGUUCGGGUCCCGUACGGAACG [U16G C22A A57G],≤ 0.5
11,GUUCCGUUGGCGUAAGGGUAACGCGUGUCCCUCCUAAGGAGAAGACUGCGGGUUCGAGUCCCGUACGGAACG [U16G C27G],0.639
12,GUUCCGUUGGCGUAAGGGUAACGCGUCUGCCUCCUAAGGAGAAGACUGCGGGUUCGAAUCCCGUACGGAACG [U16G C29G G58A],0.59
13,GUUCCGUUGGCGUAAGGGUAACGCGUCUCCCUCCUAAGGAGAAGACUGCGGGUUCGAGUCUCGUACGGAACG [U16G C61U],0.75
14,GUUCCGUUGGCGUAAGGGUAUCGCGUCUCCCUCCUAAGGCGAAGACUGCGGGUUCGACUCCCGUCGGGAACG [U16G A21U A40C G58C A65C C66G],0.515
15,GUUCCGUUGGCGUAAGGGUAACCCGUCUCCCUCCCAAGGAGAAGACUGCGGGUUCGAGUCCCAUACGGAACG [U16G G23C U35C G63A],≤ 0.5
16,GUUCCGUUGGCGUAAGGGUAACGCGUCUCCCUCCUAGGGAGAAGACUGCGCGUUCGAGUCCGGUACGGAACG [U16G A37G G51C C62G],≤ 0.5
17,GUUCCGUUGGCGUAAGGGUAACGCGUCUCCCUCCUAAGGAGAAGACUGCGGGUUCGAGUGCCGUACGGAACG [U16G C60G],0.658
18,GUUCCGUUGGCGUAACGGUAACGCGUCUCCCUCCUAAGGAGAAGACUGCGGGUUCGAGCCCCGUACAGAACG [U16C U59C G67A],≤ 0.5
19,GUUCCGUUGGCGUAAGGGUAACGCGUCUCCCUCCUAAGGAGAAGACUGCGGGUUCGAGUCUCGUACGGCACG [U16G C61U A69C],0.644

row,Variant,yeast fitness
1,GUUCCGUUGGCGUAAGGGUAACGCGUCUUCCUCCUAAGGAGAAGACUGCGGGUUCGAGUCCCGUACGGAACG [U16G C29U],0.806
2,GUUCCGUUGGCGUAAGGGUAACGCGUCUCCCUCCUAAGGAGAAGUCUGCGGGUCCGAGUCCCGAACGGAACG [U16G A45U U54C U64A],≤ 0.5
3,GUUCCGUUGGCGUAAGGGUAACGCGUCUUCCUCCUAAGGAGAAGACUGCGGGUUGGAGUCCCGUACGGAACG [U16G C29U C55G],≤ 0.5
4,GUUCCGUUGGCGUAAGGGUAGCGCGUCUCCUUCCUAAGGAGAAGACUGCGGGUUCGAGUCCCGUACGGAACG [U16G A21G C31U],0.985
5,GUUCCGUUGGCGUAAGGCUAACGCGUCUCCCUCCUAAGGAGAAGACUGCGGGUUCGAGACCCGUUCGGAACG [U16G G18C U59A A65U],0.687
6,GUUCCGUUGGCGUAAGGGUAACGCGUCUCCCUCCUAAGGAGAAAACUGCGGGUUCGAGUCCUGUACGGAACG [U16G G44A C62U],0.652
7,GUUCCGUUGGCGUAAGGGUAACGCGUCUCCCUCCUAAGGAGAAGUCUGCGGGUUCGAGUCCCGUACGGAACG [U16G A45U],0.969
8,GUUCCGUUGGCGUAAGGGUAACGCGUCUCCCUCCUAAGGAGAAGGCUGCGGGUUCGAGUCCCGUACGGAACG [U16G A45G],1
9,GUUCCGUUGGCGUAAGGGUAACGCGUCUCCCUCCUAAGAAGAAGCCUGCGGGUUCGAGUCACGUACGGUACG [U16G G39A A45C C61A A69U],≤ 0.5
10,GUUCCGUUGGCGUAAGGGUAACGCGUCUCCCUCCUAAGGAGAAGACUGCGGGUUCGAGUCUCGUAGGGAACG [U16G C61U C66G],0.569
11,GUUCCGUUGGCGUAAGGGUAAGGCGUCUCCCUCCUAAGGAGAAGACUGCGGGUUCGAGUCCCGUUCGGAACG [U16G C22G A65U],0.722
12,GUUCCGUUGGCGUAAGGGUAAUGCGUCUCCCUCCUAAGGAGAAGACUGCGGGUUCGAGUCCUGUACGGAACG [U16G C22U C62U],0.645
13,GUUCCGUUGGCGUAAGGGUAACGCGUCUCCCUCCUAAGGAGAUGACUGCCGGUUCGAGUCCCGUACGGAACG [U16G A43U G50C],0.576
14,GUUCCGUUGGCGUAAGGGUAACGCGUCUCCCUCCUAAGGAGAAGACUACGGGUUCGAGUCCCGUACGGAACG [U16G G48A],0.903
15,GUUCCGUUGGCGUAAGGGUAACGCGUCUCCCUCCUAAGGAGAACACUGCGGGUUCGAGUCCCGUACGGAACG [U16G G44C],0.912
16,GUUCCGUUGGCGUAAGGGUAACGCGUCUCCCUCCUAAGGAGUAGACUGCGGGUUCGAGUCCCGUACGGAACG [U16G A42U],0.994
17,GUUCCGUUGGCGUAAGGGUAACGCGUCUCCCUUCUAAGGAGAACACUGCGGGUUCGAGUCCCGUACGGAACG [U16G C33U G44C],≤ 0.5
18,GUUCCGUUGGCGUAAGGGUCACGCGUCUCCCUCCUAAGGAAAAGACUGCGGGUUUGAGUCCCGUACGGAACG [U16G A20C G41A C55U],≤ 0.5
